In ChEMBL document CHEMBL5543129, “Peptide Inhibitor Targeting the Extraterminal Domain in BRD4 Potently Suppresses Breast Cancer Both In Vitro and In Vivo” (J Med Chem, 2024):
Square brackets hold non-standard residues; d marks the D form. Peptide text beside a SMILES is read from it. Hyp = O=C(O)[C@@H]1C[C@@H](O)CN1; Ahx = NCCCCCC(=O)O

Columns and labels:
[1] = target: T1, von Hippel-Lindau disease tumor suppressor/Bromodomain-containing protein 4 (Homo sapiens) (UniProt O60885+P40337); assay: PROTAC activity at VHL/His-tagged BDR4 ET domain (601 to 683 residues) (unknown origin) transfected in MCF7 cells assessed as degradation by measuring fold change in remaining BRD4 level at 10 uM incubated for 12 hrs by immunoblotting analysis (reference value: […]); format: cell-based
T1 sequence (P40337 whole entry, looked up, other chains not shown, the tested form may be a part): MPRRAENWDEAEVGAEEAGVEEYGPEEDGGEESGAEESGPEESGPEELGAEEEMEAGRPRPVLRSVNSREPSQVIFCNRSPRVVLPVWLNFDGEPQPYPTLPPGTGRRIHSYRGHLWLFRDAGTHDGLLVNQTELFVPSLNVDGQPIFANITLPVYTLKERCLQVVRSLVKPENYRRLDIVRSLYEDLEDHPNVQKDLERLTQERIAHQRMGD

[2] = target: T1, von Hippel-Lindau disease tumor suppressor/Bromodomain-containing protein 4 (Homo sapiens); assay: PROTAC activity at VHL/BDR4 ET domain in human MCF7 cells assessed as degradation by measuring fold change in remaining BRD4 level at 10 uM incubated for 6 hrs by immunoblotting analysis (reference value: […]); format: cell-based
[3] = target: T2, von Hippel-Lindau disease tumor suppressor/Bifunctional arginine demethylase and lysyl-hydroxylase JMJD6 (Homo sapiens) (UniProt P40337+Q6NYC1); assay: Protac activity at VHL/JMJD6 in human MCF7 cells assessed as degradation by measuring fold change in remaining JMJD6 level at 10 uM incubated for 12 hrs by immunoblotting analysis (reference value: […]); format: cell-based
[4] = target: T2, von Hippel-Lindau disease tumor suppressor/Bifunctional arginine demethylase and lysyl-hydroxylase JMJD6 (Homo sapiens); assay: Protac activity at VHL/JMJD6 in human MCF7 cells assessed as degradation by measuring fold change in remaining JMJD6 level at 2.5 uM incubated for 24 hrs by immunoblotting analysis (reference value: […]); format: cell-based
[5] = target: T1, von Hippel-Lindau disease tumor suppressor/Bromodomain-containing protein 4 (Homo sapiens); assay: PROTAC activity at VHL/His-tagged BDR4 […] (unknown origin) transfected in MCF7 cells assessed as degradation by measuring fold change in remaining BRD4 level at 5 uM incubated for 24 hrs by immunoblotting analysis (reference value: […]); format: cell-based
[6] = target: T1, von Hippel-Lindau disease tumor suppressor/Bromodomain-containing protein 4 (Homo sapiens); assay: PROTAC activity at VHL/His-tagged BDR4 ET domain (471 to 730 residues) (unknown origin) transfected in MCF7 cells assessed as degradation by measuring fold change in remaining BRD4 level at 10 uM incubated for 24 hrs by immunoblotting analysis (reference value: […]); format: cell-based
[7] = target: T1, von Hippel-Lindau disease tumor suppressor/Bromodomain-containing protein 4 (Homo sapiens); assay: PROTAC activity at VHL/BDR4 ET domain in human MCF7 cells assessed as degradation by measuring fold change in remaining BRD4 level at 10 uM incubated for 24 hrs in presence of MG132 by immunoblotting analysis (reference value: […]); format: cell-based
[8] = target: T1, von Hippel-Lindau disease tumor suppressor/Bromodomain-containing protein 4 (Homo sapiens); assay: PROTAC activity at VHL/BDR4 ET domain in human MCF7 cells assessed as degradation by measuring fold change in remaining BRD4 level at 2.5 uM incubated for 24 hrs by immunoblotting analysis (reference value: […]); format: cell-based
[9] = target: T2, von Hippel-Lindau disease tumor suppressor/Bifunctional arginine demethylase and lysyl-hydroxylase JMJD6 (Homo sapiens); assay: PROTAC activity at VHL/JMJD6 in human MCF7 cells assessed as degradation by measuring fold change in remaining JMJD6 level at 10 uM incubated for 24 hrs in presence of TAT-PiET by immunoblotting analysis relative to TAT/TAT-PROTAC; format: cell-based
How it was run: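 MCF7 cells were left untreated or given TAT, TAT-PROTAC, TAT-PiET or the PROTAC peptide (each 10 μM) for 24 h. Lysates were immunoblotted with β-actin for loading. Three repeats, quantified in the Supporting Table.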

[10] = target: T1, von Hippel-Lindau disease tumor suppressor/Bromodomain-containing protein 4 (Homo sapiens); assay: PROTAC activity at VHL/His-tagged BDR4 ET domain (601 to 683 residues) (unknown origin) transfected in MCF7 cells assessed as degradation by measuring fold change in remaining BRD4 level at 5 uM incubated for 24 hrs by immunoblotting analysis (reference value: […]); format: cell-based
[11] = target: T1, von Hippel-Lindau disease tumor suppressor/Bromodomain-containing protein 4 (Homo sapiens); assay: PROTAC activity at VHL/BDR4 ET domain in human MCF7 cells assessed as degradation by measuring fold change in remaining BRD4 level at 10 uM incubated for 12 hrs by immunoblotting analysis (reference value: […]); format: cell-based
[12] = target: T1, von Hippel-Lindau disease tumor suppressor/Bromodomain-containing protein 4 (Homo sapiens); assay: PROTAC activity at VHL/BDR4 ET domain in human MCF7 cells assessed as degradation by measuring fold change in remaining BRD4 level at 10 uM incubated for 24 hrs in presence of TAT-PiET by immunoblotting analysis relative to TAT/TAT-PROTAC; format: cell-based
How it was run: (§1)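 MCF7 cells are treated with PROTAC peptide (dose series, or 10 μM over a time course, or 10 μM with or without MG132 10 μM) for up to 24 h. Comparators are TAT, TAT-PiET, or TAT-PROTAC at 10 μM. BRD4 is measured by immunoblot, normalised to β-actin; three repeats.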

[13] = target: T1, von Hippel-Lindau disease tumor suppressor/Bromodomain-containing protein 4 (Homo sapiens); assay: PROTAC activity at VHL/His-tagged BDR4 […] (unknown origin) transfected in MCF7 cells assessed as degradation by measuring fold change in remaining BRD4 level at 10 uM incubated for 24 hrs by immunoblotting analysis (reference value: […]); format: cell-based
[14] = target: T1, von Hippel-Lindau disease tumor suppressor/Bromodomain-containing protein 4 (Homo sapiens); assay: PROTAC activity at VHL/His-tagged BDR4 […] (unknown origin) transfected in MCF7 cells assessed as degradation by measuring fold change in remaining BRD4 level at 20 uM incubated for 24 hrs by immunoblotting analysis (reference value: […]); format: cell-based
[15] = target: T1, von Hippel-Lindau disease tumor suppressor/Bromodomain-containing protein 4 (Homo sapiens); assay: PROTAC activity at VHL/His-tagged BDR4 ET domain (1 to 470 residues) (unknown origin) transfected in MCF7 cells assessed as degradation by measuring fold change in remaining BRD4 level at 20 uM incubated for 24 hrs by immunoblotting analysis (reference value: […]); format: cell-based
[16] = target: T1, von Hippel-Lindau disease tumor suppressor/Bromodomain-containing protein 4 (Homo sapiens); assay: PROTAC activity at VHL/BDR4 ET domain in human MCF7 cells assessed as degradation by measuring fold change in remaining BRD4 level at 10 uM incubated for 24 hrs in presence of TAT by immunoblotting analysis relative to TAT/TAT-PROTAC; format: cell-based; how it was run: as §1
[17] = target: T2, von Hippel-Lindau disease tumor suppressor/Bifunctional arginine demethylase and lysyl-hydroxylase JMJD6 (Homo sapiens); assay: Protac activity at VHL/JMJD6 in human MCF7 cells assessed as degradation by measuring fold change in remaining JMJD6 level at 10 uM incubated for 24 hrs by immunoblotting analysis (reference value: […]); format: cell-based
[18] = test system: MCF7; assay: Inhibition of His-tagged BRD4 ET domain to Flag-tagged JMJD6 (unknown origin) protein-protein interaction in human MCF7 cells assessed as fold decrease in His-tagged BRD4 ET level at 10 uM incubated for 12 hrs by immunoblotting assay (reference value: […]); format: cell-based
[19] = test system: MDA-MB-231; assay: Cytotoxicity against human MDA-MB-231 cells incubated for 1 week by CellTiter 96 Aqueous One Solution based assay; format: functional, cell-based; conditions: MDA-MB-231, 168 h
How it was run: (§2)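 Cells grown in RPMI-1640 (T47D, BT549) or DMEM (MDA-MB-231) with 10% FBS, 37 °C, 5% CO2. Seeded 2 × 10^3/well, exposed to a gradient concentration of peptide for 1 week. MTS-type reagent added 20 μL per 100 μL medium, 1 h at 37 °C, absorbance read at 490 nm. EC50 derived from the concentration–response curve.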

[20] = test system: MCF7; assay: Inhibition of His-tagged BRD4 ET domain to Flag-tagged JMJD6 (unknown origin) protein-protein interaction in human MCF7 cells assessed as fold decrease in Flag-tagged JMJD6 level at 10 uM incubated for 12 hrs by immunoblotting assay (reference value: […]); format: cell-based
[21] = test system: T47D; assay: Cytotoxicity against human T47D cells incubated for 1 week by CellTiter 96 Aqueous One Solution based assay; format: functional, cell-based; conditions: 168 h; how it was run: as §2

Compound: CC[C@H](C)[C@H](NC(=O)[C@H](Cc1ccc(O)cc1)NC(=O)[C@@H]1C[C@@H](O)CN1C(=O)[C@H](C)NC(=O)[C@@H](NC(=O)CCCCCNC(=O)[C@H](CCC(=O)O)NC(=O)CNC(=O)[C@H](CS)NC(=O)[C@H](CCCCN)NC(=O)[C@H](Cc1ccccc1)NC(=O)[C@H](CCCCN)NC(=O)[C@H](CCC(N)=O)NC(=O)[C@H](CC(N)=O)NC(=O)[C@H](CCCNC(=N)N)NC(=O)[C@H](CCCNC(=N)N)NC(=O)[C@H](CCCNC(=N)N)NC(=O)[C@H](CCCNC(=N)N)NC(=O)[C@H](CCC(N)=O)NC(=O)[C@H](CCCNC(=N)N)NC(=O)[C@H](CCCNC(=N)N)NC(=O)[C@H](CCCCN)NC(=O)[C@H](CCCCN)NC(=O)[C@H](CCCNC(=N)N)NC(=O)CNC(=O)[C@@H](N)Cc1ccc(O)cc1)[C@@H](C)CC)C(=O)O (H-YGRKKRRQRRRRNQKFKCGE[Ahx]IA[Hyp]YI-OH)
- fold change (FC) [1]: 0.78
- fold change (FC) [2]: 0.72
- fold change (FC) [3]: 0.85
- fold change (FC) [4]: 0.91
- fold change (FC) [5]: 1.01
- fold change (FC) [6]: 0.68
- fold change (FC) [7]: 0.96
- fold change (FC) [8]: 0.92
- fold change (FC) [9]: 0.84
- fold change (FC) [10]: 0.72
- fold change (FC) [11]: 0.55
- fold change (FC) [12]: 0.84
- fold change (FC) [13]: 0.91
- fold change (FC) [14]: 1.4
- fold change (FC) [15]: 1.06
- fold change (FC) [16]: 0.63
- fold change (FC) [17]: 0.59

Compound: H-YGRKKRRQRRRRNQKFKCGE-OH
- fold change (FC) [18]: 0.49
- EC50 [19]: 4.68 µM
- fold change (FC) [20]: 0.93
- EC50 [21]: 13.3 µM
